Calls of active or inactive are those of the source. The calls are words filed in the database; no cut-off is given here.
How the values were obtained:
[1] = target: T1, Aldo-keto reductase family 1 member C3 (Homo sapiens) (UniProt P42330); test: Inhibition of AKR1C3 in human KG1a cells assessed as potentiation of etoposide-induced cytotoxicity by measuring reduction in cell viability at 0.1 uM coincubated with etoposide at 1 uM after 72 hrs by MTS assay; type: cell-based
T1 sequence (whole entry): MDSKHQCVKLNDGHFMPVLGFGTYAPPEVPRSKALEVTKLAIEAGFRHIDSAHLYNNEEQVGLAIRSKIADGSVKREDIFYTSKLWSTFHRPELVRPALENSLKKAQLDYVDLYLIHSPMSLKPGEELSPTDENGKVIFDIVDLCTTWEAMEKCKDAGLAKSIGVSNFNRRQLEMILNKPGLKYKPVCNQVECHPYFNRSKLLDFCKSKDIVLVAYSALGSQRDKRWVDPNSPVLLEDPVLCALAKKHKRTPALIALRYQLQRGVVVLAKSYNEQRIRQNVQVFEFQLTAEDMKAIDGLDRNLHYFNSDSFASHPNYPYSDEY
Outline: (§1)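 HL-60 or KG1a cells were coincubated with inhibitor and etoposide for 72 h, then cell viability was read. Values are mean ± SD (n = 6). Treatments were compared with control by two-tailed t test.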

[2] = system: KG-1a; test: Cytotoxicity against human KG1a cells expressing AKR1C3 assessed as reduction in cell viability at 1 uM at 72 hrs by MTS assay; type: functional
[3] = system: HL-60; test: Downregulation of AKR1C3 expression in human HL60 cells at 1 to 10 uM after 72 hrs by Western blot analysis; type: functional, cell-based
Outline: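 KG1a and HL-60 cells were incubated with inhibitor at 1, 5 and 10 μM. AKR1C3 expression levels were determined after 48 h and 72 h incubation.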

[4] = target: T1, Aldo-keto reductase family 1 member C3 (Homo sapiens); test: Inhibition of AKR1C3 in human HL60 cells assessed as potentiation of etoposide-induced cytotoxicity by measuring reduction in cell viability pre-treated with 0.1 to 1 uM compound for 24 hrs followed by 1 uM etoposide exposure for additional 72 hrs by MTS assay; type: cell-based
[5] = target: T1, Aldo-keto reductase family 1 member C3 (Homo sapiens); test: Inhibition of AKR1C3 in human HL60 cells assessed as potentiation of etoposide-induced cytotoxicity by measuring reduction in cell viability at 0.1 uM coincubated with etoposide at 1 uM after 72 hrs by MTS assay (reference value: 40%); type: cell-based; outline: as §1
[6] = system: HL-60; test: Cytotoxicity against human HL60 cells assessed as reduction in cell viability at 50 uM at 72 hrs by MTS assay; type: functional, cell-based
Outline: (§2)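 HL-60 human acute promyelocytic leukemia cells exposed to AKR1C3 inhibitor alone, with no chemotherapeutic, over a range up to 100 μM. Lower working range was 0.1–1 μM. Read-out was cell viability relative to untreated control.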

[7] = target: T1, Aldo-keto reductase family 1 member C3 (Homo sapiens); test: Inhibition of AKR1C3 in human HL60 cells assessed as potentiation of etoposide-induced cytotoxicity by measuring reduction in cell viability at 0.1 uM coincubated with etoposide at 0.5 uM after 72 hrs by MTS assay (reference value: 20%); type: cell-based; outline: as §1
[8] = system: HL-60; test: Cytotoxicity against human HL60 cells assessed as reduction in cell viability at 0.1 to 1 uM at 72 hrs by MTS assay; type: functional; outline: as §2
[9] = species: Homo sapiens; test: Selectivity ratio of IC50 for recombinant AKR1C2 (unknown origin) to IC50 for recombinant AKR1C3 (unknown origin)
[10] = target: Aldo-keto reductase family 1 member C2 (Homo sapiens, UniProt P52895); test: Inhibition of recombinant AKR1C2 (unknown origin) assessed as reduction in S-tetralol catalyzed oxidation in presence of NADPH by fluorescence assay
[11] = target: T2, Aldo-keto reductase family 1 member C3 (Homo sapiens, UniProt P42330); test: Inhibition of recombinant N-terminal His-tagged AKR1C3 (unknown origin) assessed as rate of change of pyridine nucleotide absorbance in presence of NADPH
[12] = target: T2, Aldo-keto reductase family 1 member C3; test: Inhibition of N-terminal His6-tagged human recombinant AKR1C3 in presence of NADPH by fluorescence assay

Sequence of Aldo-keto reductase family 1 member C2 (P52895 whole entry): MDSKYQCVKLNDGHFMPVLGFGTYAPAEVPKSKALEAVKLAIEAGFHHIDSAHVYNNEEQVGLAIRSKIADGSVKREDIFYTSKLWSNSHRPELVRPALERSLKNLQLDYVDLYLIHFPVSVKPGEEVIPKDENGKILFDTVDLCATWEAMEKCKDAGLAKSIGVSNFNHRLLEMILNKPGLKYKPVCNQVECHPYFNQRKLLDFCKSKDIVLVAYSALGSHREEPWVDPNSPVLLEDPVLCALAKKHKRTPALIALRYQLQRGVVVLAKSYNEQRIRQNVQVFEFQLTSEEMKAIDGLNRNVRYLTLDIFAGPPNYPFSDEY

For CC(C)=CCc1ccc(/C=C/C(=O)O)cc1NC(=O)CCc1ccccc1, the Activity [1] was 40%, the Activity [2] was 20% and the Activity [3] was “Active”. The Activity [4] was 80 to 95%, the Activity [5] was 52% and the Activity [6] was “Active”. The Activity [7] was 45% and the Activity [8] was 8%.

Work on CC(=O)O[C@]1(C(C)=O)CC[C@H]2[C@@H]3C[C@H](C)C4=CC(=O)CC[C@]4(C)[C@H]3CC[C@@]21C [MEDROXYPROGESTERONE ACETATE] yielded a Ratio IC50 [9] of 0.66, an IC50 [10] of 3.98 µM and an IC50 [11] of 2.51 µM.

C[C@@H]1C(O)=C(C(N)=O)C(=O)[C@@]2(O)C(O)=C3C(=O)c4c(O)cccc4[C@@](C)(O)[C@H]3C[C@@H]12 showed an IC50 [12] of 0.501 µM.

— ChEMBL document CHEMBL4428081, “Selective AKR1C3 Inhibitors Potentiate Chemotherapeutic Activity in Multiple Acute Myeloid Leukemia (AML) Cell Lines” (ACS Med Chem Lett, 2016)
